# In ChEMBL document CHEMBL4024765 (J Med Chem, 2017):
# System: Liver
# Assay: Drug metabolism in BALB/c mouse liver microsomes assessed as N-dealkylation on tertiary amine at 1 uM in presence of NADPH by mass spectrometric analysis
# Format: ADME, microsome
# Conditions: not given
# Outline: (§1)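 Compound at 1 μM with 0.35 mg/ml male BALB/c mouse liver microsomes, 1 mM NADPH, 100 mM phosphate pH 7.4, 37 °C, 30 min; triplicate. Stopped by ice-cold acetonitrile with carbamazepine internal standard; parent loss by LC-MS/MS (ESI positive, MRM) as % remaining; scan data screened for putative metabolite fragments.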
row,Structure (SMILES),Drug metabolism
1,CN(Cc1ccc(CNc2ccnc3cc(Cl)ccc23)cc1)Cc1ccccn1,Metabolite_Detected
2,CN(Cc1ccccc1)Cc1cccc(CNc2ccnc3cc(Cl)ccc23)c1.Cl,Metabolite_Detected
3,CN(Cc1cccc(CNc2ccnc3cc(Cl)ccc23)c1)Cc1ccccn1,Metabolite_Detected

# System: Plasmodium falciparum
# Assay: Antiplasmodial activity against chloroquine-sensitive synchronized trophozoite stage of Plasmodium falciparum NF54 after 48 hrs by NBT dye based LDH assay
# Format: functional
# Conditions: NF54, 48 h
row,Structure (SMILES),IC50 [nM]
1,CN(Cc1ccc(CNc2ccnc3cc(Cl)ccc23)cc1)Cc1ccccn1,38.5
2,CN(Cc1ccccc1)Cc1cccc(CNc2ccnc3cc(Cl)ccc23)c1.Cl,14.4
3,CN(Cc1cccc(CNc2ccnc3cc(Cl)ccc23)c1)Cc1ccccn1,30.1

# System: not listed separately
# Assay: Selectivity index, ratio of IC50 for CHO cells to IC50 for chloroquine-sensitive synchronized trophozoite stage of Plasmodium falciparum NF54
# Format: toxicity
# Conditions: hamster; read-out: Ratio IC50
row,Structure (SMILES),selectivity ratio
1,CN(Cc1ccc(CNc2ccnc3cc(Cl)ccc23)cc1)Cc1ccccn1,408
2,CN(Cc1ccccc1)Cc1cccc(CNc2ccnc3cc(Cl)ccc23)c1.Cl,660
3,CN(Cc1cccc(CNc2ccnc3cc(Cl)ccc23)c1)Cc1ccccn1,275

# System: not listed separately
# Assay: n-Octanol-buffer distribution coefficient, log D of the compound at pH 5 incubated for 4 hrs by UV-vis based shake flask method
# Format: physicochemical
# Conditions: not given
row,Structure (SMILES),logD at 4 h
1,CN(Cc1ccc(CNc2ccnc3cc(Cl)ccc23)cc1)Cc1ccccn1,0.84
2,CN(Cc1ccccc1)Cc1cccc(CNc2ccnc3cc(Cl)ccc23)c1.Cl,1.33
3,CN(Cc1cccc(CNc2ccnc3cc(Cl)ccc23)c1)Cc1ccccn1,0.82

# System: not listed separately
# Assay: n-Octanol-buffer distribution coefficient, log D of the compound at pH 7.4 […] by HPLC based shake flask method
# Format: physicochemical
# Conditions: not given
row,Structure (SMILES),logD
1,CN(Cc1ccc(CNc2ccnc3cc(Cl)ccc23)cc1)Cc1ccccn1,2.85
2,CN(Cc1ccccc1)Cc1cccc(CNc2ccnc3cc(Cl)ccc23)c1.Cl,3.56
3,CN(Cc1cccc(CNc2ccnc3cc(Cl)ccc23)c1)Cc1ccccn1,2.47

# System: not listed separately
# Assay: Metabolic stability in BALB/c mouse liver microsomes assessed as parent compound remaining at 1 uM after 30 mins in presence of NADPH by LC-MS/MS analysis
# Format: ADME, microsome
# Conditions: read-out: Stability
# Outline: as §1
row,Structure (SMILES),"remaining at 0.5 h, 1 µM [%]"
1,CN(Cc1ccc(CNc2ccnc3cc(Cl)ccc23)cc1)Cc1ccccn1,2.08
2,CN(Cc1ccccc1)Cc1cccc(CNc2ccnc3cc(Cl)ccc23)c1.Cl,3.57
3,CN(Cc1cccc(CNc2ccnc3cc(Cl)ccc23)c1)Cc1ccccn1,2.96

# System: Plasmodium falciparum
# Assay: Resistance index, ratio of IC50 for chloroquine-resistant synchronized trophozoite stage of Plasmodium falciparum 7G8 to IC50 for chloroquine-sensitive synchronized trophozoite stage of Plasmodium falciparum NF54
# Format: functional
# Conditions: not given
row,Structure (SMILES),Ratio IC50
1,CN(Cc1ccc(CNc2ccnc3cc(Cl)ccc23)cc1)Cc1ccccn1,3
2,CN(Cc1ccccc1)Cc1cccc(CNc2ccnc3cc(Cl)ccc23)c1.Cl,4.8
3,CN(Cc1cccc(CNc2ccnc3cc(Cl)ccc23)c1)Cc1ccccn1,2.8

# System: Plasmodium falciparum
# Assay: Antiplasmodial activity against chloroquine-resistant synchronized trophozoite stage of Plasmodium falciparum Dd2 after 48 hrs by NBT dye based LDH assay
# Format: functional
# Conditions: Dd2, 48 h
row,Structure (SMILES),IC50 [nM]
1,CN(Cc1ccc(CNc2ccnc3cc(Cl)ccc23)cc1)Cc1ccccn1,151
2,CN(Cc1ccccc1)Cc1cccc(CNc2ccnc3cc(Cl)ccc23)c1.Cl,44.5
3,CN(Cc1cccc(CNc2ccnc3cc(Cl)ccc23)c1)Cc1ccccn1,124

# System: not listed separately
# Assay: Inhibition of beta hematin formation by detergent based assay
# Conditions: not given
# Outline: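 β-hematin formation from hematin in 1 M acetate buffer pH 4.9 with NP40 detergent, compound serially diluted from 20 mM DMSO stock; ~5 h at 37 °C. Free heme complexed with pyridine/acetone/HEPES pH 7.4 solution, absorbance at 405 nm; IC50 from dose-response curves.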
row,Structure (SMILES),IC50 [nM]
1,CN(Cc1ccc(CNc2ccnc3cc(Cl)ccc23)cc1)Cc1ccccn1,17200
2,CN(Cc1ccccc1)Cc1cccc(CNc2ccnc3cc(Cl)ccc23)c1.Cl,13400
3,CN(Cc1cccc(CNc2ccnc3cc(Cl)ccc23)c1)Cc1ccccn1,20800

# System: not listed separately
# Assay: Kinetic solubility of compound in simulating fasting state biorelevant media at pH 6.5 after 2 hrs by shake flask method
# Format: physicochemical
# Conditions: fasted-state simulating biorelevant medium, read-out: Kinetic_solubility
row,Structure (SMILES),solubility kinetic at 2 h [µM]
1,CN(Cc1ccc(CNc2ccnc3cc(Cl)ccc23)cc1)Cc1ccccn1,197
2,CN(Cc1ccccc1)Cc1cccc(CNc2ccnc3cc(Cl)ccc23)c1.Cl,51.8
3,CN(Cc1cccc(CNc2ccnc3cc(Cl)ccc23)c1)Cc1ccccn1,59.8

# System: Liver
# Assay: Drug metabolism in BALB/c mouse liver microsomes assessed as N-dealkylation with oxidative deamination at 1 uM in presence of NADPH by mass spectrometric analysis
# Format: ADME, microsome
# Conditions: not given
# Outline: as §1
row,Structure (SMILES),Drug metabolism
1,CN(Cc1ccc(CNc2ccnc3cc(Cl)ccc23)cc1)Cc1ccccn1,Metabolite_Detected
2,CN(Cc1ccccc1)Cc1cccc(CNc2ccnc3cc(Cl)ccc23)c1.Cl,Metabolite_Detected
3,CN(Cc1cccc(CNc2ccnc3cc(Cl)ccc23)c1)Cc1ccccn1,Metabolite_Detected

# System: Liver
# Assay: Drug metabolism in BALB/c mouse liver microsomes assessed as oxidation of quinoline core or pyridyl ring at 1 uM in presence of NADPH by mass spectrometric analysis
# Format: ADME, microsome
# Conditions: not given
# Outline: as §1
row,Structure (SMILES),Drug metabolism
1,CN(Cc1ccc(CNc2ccnc3cc(Cl)ccc23)cc1)Cc1ccccn1,Metabolite_Detected
2,CN(Cc1ccccc1)Cc1cccc(CNc2ccnc3cc(Cl)ccc23)c1.Cl,Metabolite_Detected
3,CN(Cc1cccc(CNc2ccnc3cc(Cl)ccc23)c1)Cc1ccccn1,Metabolite_Detected

# System: Plasmodium falciparum
# Assay: Decrease in hemozoine formation in chloroquine-sensitive synchronized ring stage of Plasmodium falciparum NF54 after 32 hrs by flow cytometric analysis
# Format: functional
# Conditions: not given
# Outline: (§2)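 Sorbitol-synchronized (5%) ring-stage cultures exposed to compound at multiples of IC50 for 32 h; trophozoites freed with 0.05% saponin, PBS-washed, counted by hemocytometer and flow cytometry. Hypotonic lysis/sonication, then sequential SDS/pyridine fractionation into hemoglobin, free heme and hemozoin (SDS/NaOH) fractions; each measured by UV-vis as Fe(III) heme-pyridine complex.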
row,Structure (SMILES),Activity
1,CN(Cc1ccc(CNc2ccnc3cc(Cl)ccc23)cc1)Cc1ccccn1,Dose-dependent effect
2,CN(Cc1cccc(CNc2ccnc3cc(Cl)ccc23)c1)Cc1ccccn1,Dose-dependent effect

# System: Plasmodium berghei
# Assay: Antimalarial activity against chloroquine-sensitive Plasmodium berghei ANKA infected in C57BL/6 mouse assessed as supression of parasitemia at 30 mg/kg, po administered for 4 consecutive days starting at 2 hrs post infection by peter's test relative to control
# Format: functional
# Conditions: not given
# Outline: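 P. berghei ANKA passaged in C57BL/6 donor; test mice infected ip with 200 μL of 1 × 10⁷ parasitized erythrocytes in PBS. Oral dosing 30 mg/kg at 2 h post-infection, then daily D0–D3; PBS-dosed controls. Parasitemia read on D4 from Giemsa-stained, methanol-fixed tail thin films; suppression relative to control.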
row,Structure (SMILES),Activity [%]
1,CN(Cc1ccc(CNc2ccnc3cc(Cl)ccc23)cc1)Cc1ccccn1,91.4
2,CN(Cc1ccccc1)Cc1cccc(CNc2ccnc3cc(Cl)ccc23)c1.Cl,97.5
3,CN(Cc1cccc(CNc2ccnc3cc(Cl)ccc23)c1)Cc1ccccn1,97.8

# System: Plasmodium falciparum
# Assay: Increase in free heme levels in chloroquine-sensitive synchronized ring stage of Plasmodium falciparum NF54 after 32 hrs by flow cytometric analysis
# Format: functional
# Conditions: not given
# Outline: as §2
row,Structure (SMILES),Activity
1,CN(Cc1ccc(CNc2ccnc3cc(Cl)ccc23)cc1)Cc1ccccn1,Dose-dependent effect
2,CN(Cc1cccc(CNc2ccnc3cc(Cl)ccc23)c1)Cc1ccccn1,Dose-dependent effect

# System: CHO
# Assay: Cytotoxicity against CHO cells by MTT assay
# Format: cell-based
# Conditions: Cricetulus griseus
# Outline: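 MTT assay on CHO cells. DMSO stock diluted in complete medium; 10-fold serial dilutions, 6 concentrations from 100 to 0.001 μg/mL; emetine reference; triplicate on each occasion. IC50 from non-linear fit of full dose-response curves.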
row,Structure (SMILES),IC50 [nM]
1,CN(Cc1ccc(CNc2ccnc3cc(Cl)ccc23)cc1)Cc1ccccn1,15700
2,CN(Cc1ccccc1)Cc1cccc(CNc2ccnc3cc(Cl)ccc23)c1.Cl,9500
3,CN(Cc1cccc(CNc2ccnc3cc(Cl)ccc23)c1)Cc1ccccn1,8300

# System: Liver
# Assay: Drug metabolism in BALB/c mouse liver microsomes assessed as oxidation of aldehyde to carboxylic acid at 1 uM in presence of NADPH by mass spectrometric analysis
# Format: ADME, microsome
# Conditions: not given
# Outline: as §1
row,Structure (SMILES),Drug metabolism
1,CN(Cc1ccc(CNc2ccnc3cc(Cl)ccc23)cc1)Cc1ccccn1,Metabolite_Detected
2,CN(Cc1ccccc1)Cc1cccc(CNc2ccnc3cc(Cl)ccc23)c1.Cl,Metabolite_Detected
3,CN(Cc1cccc(CNc2ccnc3cc(Cl)ccc23)c1)Cc1ccccn1,Metabolite_Detected

# System: Liver
# Assay: Drug metabolism in BALB/c mouse liver microsomes assessed as aldehyde reduction at 1 uM in presence of NADPH by mass spectrometric analysis
# Format: ADME, microsome
# Conditions: not given
# Outline: as §1
row,Structure (SMILES),Drug metabolism
1,CN(Cc1ccc(CNc2ccnc3cc(Cl)ccc23)cc1)Cc1ccccn1,Metabolite_Detected
2,CN(Cc1ccccc1)Cc1cccc(CNc2ccnc3cc(Cl)ccc23)c1.Cl,Metabolite_Detected
3,CN(Cc1cccc(CNc2ccnc3cc(Cl)ccc23)c1)Cc1ccccn1,Metabolite_Detected

# System: Plasmodium falciparum
# Assay: Antiplasmodial activity against chloroquine-resistant synchronized trophozoite stage of Plasmodium falciparum 7G8 after 48 hrs by NBT dye based LDH assay
# Format: functional
# Conditions: 7G8, 48 h
row,Structure (SMILES),IC50 [nM]
1,CN(Cc1ccc(CNc2ccnc3cc(Cl)ccc23)cc1)Cc1ccccn1,114
2,CN(Cc1ccccc1)Cc1cccc(CNc2ccnc3cc(Cl)ccc23)c1.Cl,69.6
3,CN(Cc1cccc(CNc2ccnc3cc(Cl)ccc23)c1)Cc1ccccn1,83.8

# System: not listed separately
# Assay: Intrinsic clearance in BALB/c mouse liver microsomes at 1 uM in presence of NADPH by LC-MS/MS analysis
# Format: ADME, microsome
# Conditions: read-out: CLH
# Outline: as §1
row,Structure (SMILES),CLint scaled at 1 µM [mL/min/kg]
1,CN(Cc1ccc(CNc2ccnc3cc(Cl)ccc23)cc1)Cc1ccccn1,1250
2,CN(Cc1ccccc1)Cc1cccc(CNc2ccnc3cc(Cl)ccc23)c1.Cl,1110
3,CN(Cc1cccc(CNc2ccnc3cc(Cl)ccc23)c1)Cc1ccccn1,1140

# System: not listed separately
# Assay: Half life in BALB/c mouse liver microsomes at 1 uM in presence of NADPH by LC-MS/MS analysis
# Format: ADME, microsome
# Conditions: not given
# Outline: as §1
row,Structure (SMILES),half-life at 1 µM [min]
1,CN(Cc1ccc(CNc2ccnc3cc(Cl)ccc23)cc1)Cc1ccccn1,5.35
2,CN(Cc1ccccc1)Cc1cccc(CNc2ccnc3cc(Cl)ccc23)c1.Cl,6.15
3,CN(Cc1cccc(CNc2ccnc3cc(Cl)ccc23)c1)Cc1ccccn1,5.89

# System: Plasmodium falciparum
# Assay: Increase in hemoglobin levels in chloroquine-sensitive synchronized ring stage of Plasmodium falciparum NF54 after 32 hrs by flow cytometric analysis
# Format: functional
# Conditions: not given
# Outline: as §2
row,Structure (SMILES),Activity
1,CN(Cc1ccc(CNc2ccnc3cc(Cl)ccc23)cc1)Cc1ccccn1,Dose-dependent effect
2,CN(Cc1cccc(CNc2ccnc3cc(Cl)ccc23)c1)Cc1ccccn1,Dose-dependent effect

# System: Plasmodium falciparum
# Assay: Resistance index, ratio of IC50 for chloroquine-resistant synchronized trophozoite stage of Plasmodium falciparum Dd2 to IC50 for chloroquine-sensitive synchronized trophozoite stage of Plasmodium falciparum NF54
# Format: functional
# Conditions: not given
row,Structure (SMILES),Ratio IC50
1,CN(Cc1ccc(CNc2ccnc3cc(Cl)ccc23)cc1)Cc1ccccn1,3.9
2,CN(Cc1ccccc1)Cc1cccc(CNc2ccnc3cc(Cl)ccc23)c1.Cl,3.1
3,CN(Cc1cccc(CNc2ccnc3cc(Cl)ccc23)c1)Cc1ccccn1,4.1
